Screens deposited in PubChem BioAssay by Sanford-Burnham Center for Chemical Genomics.
The list is not random: actives were taken first. Their share in the collection is about 0.72%.
bIAP activator: increases bovine intestinal alkaline phosphatase activity | purified bovine IAP, CDP-star luminescence, 30 min; stronger effect = higher value; fold of DMSO-control signal, blank-subtracted | hit rate 0.17% among 200,000 | activation factor at 20 µM;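 active = activation factor of 2 or more at 20 µM, a signal rise over negative controls twice the positive control's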
bIAP inhibitor: blocks bovine intestinal alkaline phosphatase activity; purified bovine IAP, CDP-star luminescence, 30 min; inhibition, % at 20 µM; 190,000 tested, under 10 active; AID 1019;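 active = over 50% inhibition of intestinal alkaline phosphatase at 20 µM in the single-dose screen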
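Assay system: bovine IAP enzyme; medium: DEA buffer 100 mM, pH 9.8, with MgCl2 1.0 mM, ZnCl2 0.02 mM; doses: 20 µM single dose; incubation: enzyme reaction for 30 min at room temperature; detection: CDP-star luminescence signal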
hIAP activ: increases human intestinal alkaline phosphatase activity | P09923 | hit rate 0.16% among 330,000 | purified human IAP, CDP-Star luminescence, 30 min; stronger effect = higher value; 1 = vehicle-only enzyme, 0 = enzyme-free background | activation factor at 10 µM;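 active = activation factor of the enzyme at least 2-fold when tested at 20 µM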
Target sequence (P09923 whole entry, looked up): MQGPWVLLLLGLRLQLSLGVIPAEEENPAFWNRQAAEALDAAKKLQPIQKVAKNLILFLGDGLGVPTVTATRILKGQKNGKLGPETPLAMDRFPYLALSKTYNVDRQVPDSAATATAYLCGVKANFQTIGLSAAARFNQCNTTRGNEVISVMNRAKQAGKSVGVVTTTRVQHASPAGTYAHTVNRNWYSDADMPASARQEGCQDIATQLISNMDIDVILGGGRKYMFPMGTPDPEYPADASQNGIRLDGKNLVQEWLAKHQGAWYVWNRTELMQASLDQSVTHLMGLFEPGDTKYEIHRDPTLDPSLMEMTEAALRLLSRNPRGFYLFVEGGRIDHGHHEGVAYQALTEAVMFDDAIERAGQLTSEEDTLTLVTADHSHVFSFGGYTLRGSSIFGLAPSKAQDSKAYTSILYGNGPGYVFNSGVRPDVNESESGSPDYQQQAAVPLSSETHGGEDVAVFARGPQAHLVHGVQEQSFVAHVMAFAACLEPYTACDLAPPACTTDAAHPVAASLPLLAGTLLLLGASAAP
mIAP inh: blocks mouse intestinal alkaline phosphatase; purified mouse IAP, CDP-Star luminescence, 30 min; inhibition, % at 10 µM; hit rate 0.2% among 330,000;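 active = inhibition of at least 40% at 10 µM in the primary screen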;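 also: plate controls were DMSO with enzyme for no effect and no enzyme wells for full effect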
mIAP activ: mouse IAP activation. muIAP, CDP-Star luminescence, 30 min; stronger effect = higher value; 1 = vehicle-only enzyme signal, 0 = enzyme-free wells. activation factor at 10 µM. hit rate 0.24% among 330,000. AID 2805;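 active = activation factor of at least 2 at 20 µM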
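Assay system: mouse IAP enzyme; reagent: chemiluminescent substrate CDP-Star; dosing: test compounds delivered from DMSO solution; schedule: 30 min at room temperature; measured by: luminescence from enzymatic CDP-Star hydrolysis; controls: DMSO-only wells and no-enzyme negative control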
hIAP inh: blocks human intestinal alkaline phosphatase | P09923 | purified IAP, CDP-Star luminescence, 30 min | inhibition, % at 10 µM | hit rate 0.12% among 330,000 | AID 2544;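 active = inhibition reaching a set limit with compound at 10 µM in the primary screen, cut at about 35% in these data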;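 also: plate controls were DMSO wells with enzyme for no effect and no-enzyme buffer wells for full effect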
mIAP inh confirm: mouse IAP inhibition confirmation; shares compounds with mIAP inh; purified mouse IAP, CDP-Star luminescence, 30 min; inhibition, % at 10 µM; hit rate 4.7% among 11,000; AID 434971;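 active = inhibition of at least 40% at 10 µM in either of the two replicates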;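 also: plate controls were DMSO wells with enzyme for no effect and buffer wells lacking enzyme for full effect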
The depositor's hits bear a star.

Results for Cc1ccc(NC(=S)NC(=O)/C=C/c2ccco2)c(O)c1 ?
bIAP activator: 1; bIAP inhibitor: -3; hIAP activ: 1; mIAP inh: 47*; mIAP activ: 0.53; hIAP inh: -1; mIAP inh confirm: 54*

What do the screens show for `COc1ccc(C2CC(c3ccccc3C(F)(F)F)=NN2c2ccc(S(N)(=O)=O)cc2)cc1` (stereo not given)?
mIAP inh: -123; mIAP activ: 2.2*; mIAP inh confirm: -121

Results for Cc1ccc(NC(=O)NCC2CCN(Cc3cccc(Cl)c3)CC2)cc1Cl ?
bIAP activator: 1.1; bIAP inhibitor: -14; hIAP activ: 1.4; mIAP inh: -322; mIAP activ: 4.2*; hIAP inh: -39; mIAP inh confirm: -87

Results for O=C(CSc1n[nH]c(-c2ccccc2)n1)c1ccc(O)c(O)c1 ?
bIAP activator: 0.3; hIAP activ: 1; mIAP inh: 65*; mIAP activ: 0.35; hIAP inh: -1; mIAP inh confirm: 69*

Results for CCN(CC)S(=O)(=O)c1cccc(NC(=O)c2cccc(S(=O)(=O)N3CCCC3)c2)c1 ?
hIAP activ: 0.97; mIAP inh: 5; mIAP activ: 0.95; hIAP inh: 3

What do the screens show for `COc1ccc(/C=C/C(=O)c2ccc(C)c([N+](=O)[O-])c2)cc1O`?
bIAP activator: 0.8; bIAP inhibitor: 24; hIAP activ: 0.87; mIAP inh: 18; mIAP activ: 0.82; hIAP inh: 13

What do the screens show for `O=C(O)CCCN1C(=O)/C(=C\c2ccco2)SC1=S`?
bIAP activator: 0.9; bIAP inhibitor: 6

How did O=C(CNC(=S)NC(=O)c1cccs1)c1ccccc1 do in these assays?
bIAP activator: 1; bIAP inhibitor: -4; hIAP activ: 0.9; mIAP inh: 20; mIAP activ: 0.8; hIAP inh: 10

How did CN(C)CCCn1c2c(c(SCC(=O)Nc3ccc4c(c3)OCCO4)nc1=O)CCC2 do in these assays?
hIAP activ: 1.1; mIAP inh: -11; mIAP activ: 1.1; hIAP inh: -5

Results for NS(=O)(=O)c1ccc2c(c1)oc(=O)c1cc(S(N)(=O)=O)ccc12 ?
bIAP activator: 0.9; bIAP inhibitor: 9; hIAP activ: 0.97; mIAP inh: 48*; mIAP activ: 0.52; hIAP inh: 3; mIAP inh confirm: 57*

Results for CC(C)=CCC/C(C)=C/CNC(=O)C[C@H]1C[C@H](C(=O)N2CCCCC2)[C@@]2(C)c3[nH]c4ccc(Cl)cc4c3CCN2C1=O ?
mIAP inh: -11; mIAP activ: 1.1

What do the screens show for `CC(=O)c1ccc2c(c1)C1C=CCC1C(C(=O)O)N2` (stereo not given)?
bIAP activator: 1.1; bIAP inhibitor: -7; hIAP activ: 0.88; mIAP inh: 47*; mIAP activ: 0.53; hIAP inh: 12; mIAP inh confirm: 59*

Results for CC#CCN1c2ccccc2[C@]23C[C@@H](C(=O)OC)N=C2NC(C(=O)OC)=C(C(=O)OC)[C@H]13 ?
hIAP activ: 0.91; mIAP inh: 5; mIAP activ: 0.95; hIAP inh: 9

How did Cc1nn(Cc2ccc(Cl)c(Cl)c2)c(C)c1NC(=O)c1cn(-c2ccccc2)nc1-c1ccccc1 do in these assays?
bIAP activator: 1; bIAP inhibitor: 0; hIAP activ: 1.2; mIAP inh: -193; mIAP activ: 2.9*; hIAP inh: -20; mIAP inh confirm: -162

Results for Cc1ccc(S(=O)(=O)N(C)C[C@H]2Oc3c(NC(=O)Nc4cccc5ccccc45)cccc3C(=O)N([C@@H](C)CO)C[C@@H]2C)cc1 ?
hIAP activ: 1.2; mIAP inh: -339; mIAP activ: 4.4*; hIAP inh: -18; mIAP inh confirm: -214

Results for Oc1ccc(Br)cc1/C=N/NC(=S)NCCc1ccccc1 ?
hIAP activ: 1.1; mIAP inh: 7; mIAP activ: 0.93; hIAP inh: -6

How did O=C(Nc1ccc(Cl)cc1)Nc1ccc(Cl)c(Cl)c1 do in these assays?
hIAP activ: 1.2; mIAP inh: -227; mIAP activ: 3.3*; hIAP inh: -17; mIAP inh confirm: -127

What do the screens show for `CC(C)(C)NC(=O)C(=O)NN=C1CCCCCC1`?
bIAP activator: 1; bIAP inhibitor: 2; hIAP activ: 1.1; mIAP inh: -5; mIAP activ: 1; hIAP inh: -7

How did C#CCOCCOCCOCCNc1nc(N2CCN(C(=O)CCCCCCCCCCNC(=O)[C@H]([C@@H](C)CC)n3cc(CCCCCN)nn3)CC2)nc(N2CCN(C(=O)CCCCCCCCCCNC(=O)[C@@H]([C@H](C)CC)n3cc(CCCCCN)nn3)CC2)n1 do in these assays?
hIAP activ: 0.97; mIAP inh: inactive; mIAP activ: 6.6*; hIAP inh: 3; mIAP inh confirm: inactive

How did CC1(C)Nc2ccccc2N(Cc2ccc([N+](=O)[O-])cc2)C1=O do in these assays?
bIAP activator: 1.1; bIAP inhibitor: -6; hIAP activ: 0.96; mIAP inh: 5; mIAP activ: 0.95; hIAP inh: 4

How did O=C(NCCCCc1ccccc1)Nc1cccc(F)c1 do in these assays?
hIAP activ: 1.2; mIAP inh: -146; mIAP activ: 2.5*; hIAP inh: -18; mIAP inh confirm: -129

How did O=c1c2ccccc2nc(N/N=C/c2ccc(O)cc2)n1O do in these assays?
bIAP activator: 1.2; bIAP inhibitor: -15; hIAP activ: 1; mIAP inh: 14; mIAP activ: 0.86; hIAP inh: -4

How did O=C1CCCc2ccccc2N1 do in these assays?
bIAP activator: 1; bIAP inhibitor: -2; hIAP activ: 1.2; mIAP inh: 4; mIAP activ: 0.96; hIAP inh: -22

What do the screens show for `C(=Nc1cccc2c(N=Cc3ccco3)cccc12)c1ccco1`?
bIAP activator: 1.1; bIAP inhibitor: -11; hIAP activ: 0.95; mIAP inh: 48*; mIAP activ: 0.52; hIAP inh: 5; mIAP inh confirm: 41*

What do the screens show for `CCc1nc(C(N)=O)c2[nH]c(=O)n(-c3ccc(OC)cc3OC)c2n1`?
hIAP activ: 1.1; mIAP inh: -1; mIAP activ: 1; hIAP inh: -10

Results for Cc1ccc(/C=C2/SC(=O)NC2=S)o1 ?
bIAP activator: 0.8; bIAP inhibitor: 24; hIAP activ: 1.1; mIAP inh: 45*; mIAP activ: 0.55; hIAP inh: -8; mIAP inh confirm: 63*

How did COc1ccc(CNC(=O)C[C@H]2C[C@H](C(=O)N(C(C)C)C(C)C)[C@@]3(C)c4[nH]c5cc(-c6ccco6)ccc5c4CCN3C2=O)cc1OC do in these assays?
mIAP inh: -22; mIAP activ: 1.2
